These results are taken from ChEMBL document CHEMBL1221320, “N(G)-Acyl-argininamides as NPY Y(1) receptor antagonists: Influence of structurally diverse acyl substituents on stability and affinity” (Bioorg Med Chem, 2010).

The nature of data set [1]: Distribution coefficient, log D of the compound. Type of data set: physicochemical. Particulars: octanol/water; call rule not given here. In a few lines: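 Calculated at pH 7.4 by ACD software. Experimental values came from RP-HPLC on a C18 column at 25 °C and 0.30 mL/min, using 10 mM ammonium acetate pH 7.4 versus acetonitrile (5→98% over 30 min). Injection was 2 µL of a 1 mM DMSO solution with diode-array detection. Retention time was calibrated against six reference compounds.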

Data set [2] addresses T1, Neuropeptide Y receptor type 1 (Homo sapiens, UniProt P25929).
T1 sequence (P25929 whole entry): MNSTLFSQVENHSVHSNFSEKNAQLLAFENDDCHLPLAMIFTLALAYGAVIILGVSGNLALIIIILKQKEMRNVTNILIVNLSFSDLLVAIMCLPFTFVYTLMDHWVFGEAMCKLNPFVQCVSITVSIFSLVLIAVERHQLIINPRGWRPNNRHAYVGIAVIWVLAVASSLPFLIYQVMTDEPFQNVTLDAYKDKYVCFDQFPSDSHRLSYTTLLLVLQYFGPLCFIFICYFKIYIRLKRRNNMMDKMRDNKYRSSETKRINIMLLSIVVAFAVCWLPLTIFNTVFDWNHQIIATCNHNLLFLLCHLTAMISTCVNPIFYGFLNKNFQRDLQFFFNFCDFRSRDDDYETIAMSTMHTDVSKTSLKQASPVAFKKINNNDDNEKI
Briefly: Displacement of [3H]UR-MK114 from NPY1 receptor in human SK-N-MC cells. The class given is cell-based. Put shortly:
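Data were fitted with four-parameter sigmoidal curves. IC50 was converted to Ki by Cheng–Prusoff using the radioligand KD. Mean ± SEM of two or three independent experiments. Assay period from solution preparation to read-out was 60–90 min.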
For orientation: Loss of bound radioactivity is the signal in a displacement assay; it reports binding, not function.

Data set [3] deals with T2, Neuropeptide Y receptor type 1 (Homo sapiens) (UniProt P25929).
T2 sequence (whole entry): T1 sequence (P25929 whole entry)
As to the kind of experiment: Antagonist activity at NPY1 receptor in human HEL cells assessed as inhibition of NPY-induced calcium mobilization by Fura-2 assay. Type of data set: functional, cell-based.

For the compound `N=C(NCCC[C@@H](NC(=O)C(c1ccccc1)c1ccccc1)C(=O)NCc1ccc(O)cc1)NC(=O)CCC(=O)NCCNC(=O)c1ccc(F)cc1`, the logD in data set [1] (read-out: logD) worked out at 3.5.
As for `COC(=O)CCCCCCC(=O)NC(N)=NCCC[C@@H](NC(=O)C(c1ccccc1)c1ccccc1)C(=O)NCc1ccc(O)cc1`, the logD in data set [1] (read-out: logD) came to 3.9. In data set [2] (read-out: Ki), the inhibition constant (Ki) turned out to be 0.9 nM.
For the compound `N=C(NCCC[C@@H](NC(=O)C(c1ccccc1)c1ccccc1)C(=O)NCc1ccc(O)cc1)NC(=O)CCCCCCC(=O)NCCC(=O)OCc1ccccc1`, in data set [1] (read-out: logD), the logD amounted to 4.6. Besides, the Kb in data set [3] came out at 1.1 nM. For the same compound, in data set [2] (read-out: Ki), the Ki was 40 nM.
For the compound `N=C(NCCC[C@@H](NC(=O)C(c1ccccc1)c1ccccc1)C(=O)NCc1ccc(O)cc1)NC(=O)CCCn1cc(CN)nn1`, in data set [3], the Kb was 14 nM.
With `CC(=O)OC[C@@H](OC(C)=O)[C@@H](OC(C)=O)[C@H](OC(C)=O)[C@@H](OC(C)=O)C(=O)NC(N)=NCCC[C@@H](NC(=O)C(c1ccccc1)c1ccccc1)C(=O)NCc1ccc(O)cc1`, the logD in data set [1] (read-out: logD) was found to be 3.5. Further, in data set [2] (read-out: Ki), the Ki was 83 nM.
Regarding `CC(=O)OC[C@@H](OC(C)=O)[C@@H](OC(C)=O)[C@H](OC(C)=O)[C@@H](OC(C)=O)C(=O)NC(=N)NCCC[C@@H](NC(=O)C(c1ccccc1)c1ccccc1)C(=O)NCc1ccc(O)cc1`, the Kb in data set [3] stood at 110 nM.
In the case of `CCC(=O)NCCNCCNC(=O)CCC(=O)NC(=N)NCCC[C@@H](NC(=O)C(c1ccccc1)c1ccccc1)C(=O)NCc1ccc(O)cc1`, in data set [1] (read-out: logD), the logD was -0.6.
Turning to `COC(=O)CCCCCCC(=O)NC(=N)NCCC[C@@H](NC(=O)C(c1ccccc1)c1ccccc1)C(=O)NCc1ccc(O)cc1`, the Kb in data set [3] was determined as 0.06 nM.
As for `NC(=NCCC[C@@H](NC(=O)C(c1ccccc1)c1ccccc1)C(=O)NCc1ccc(O)cc1)NC(=O)CCCCCCC(=O)NCCC(=O)O`, in data set [1] (read-out: logD), the pH-dependent lipophilicity (logD) turned out to be 0.7. The Ki in data set [2] (read-out: Ki) stood at 73 nM.
In the case of `N=C(NCCC[C@@H](NC(=O)C(c1ccccc1)c1ccccc1)C(=O)NCc1ccc(O)cc1)NC(=O)CCCCCCC(=O)NCCN`, the logD in data set [1] (read-out: logD) was -0.3. In data set [3], the Kb was 230 nM. Moreover, the Ki in data set [2] (read-out: Ki) stood at 130 nM.
Consider `NCc1cn(CCCC(=O)NC(N)=NCCC[C@@H](NC(=O)C(c2ccccc2)c2ccccc2)C(=O)NCc2ccc(O)cc2)nn1`, for which the logD in data set [1] (read-out: logD) worked out at 1.7. For the same compound, the inhibition constant (Ki) in data set [2] (read-out: Ki) was 6.7 nM.
The corresponding values for `N=C(NCCC[C@@H](NC(=O)C(c1ccccc1)c1ccccc1)C(=O)NCc1ccc(O)cc1)NC(=O)COCCOCCOCC(=O)NCCNC(=O)c1ccc2ccc3cccc4ccc1c2c34` are 6 and 59 nM.
In the case of `CCCCCCCCCCCCCCCC(=O)NC(N)=NCCC[C@@H](NC(=O)C(c1ccccc1)c1ccccc1)C(=O)NCc1ccc(O)cc1`, in data set [1], the logD is 9.4. In addition, the Ki in data set [2] (read-out: Ki) worked out at 460 nM.
With `N=C(N)NCCNC(=O)CCC(=O)NC(=N)NCCC[C@@H](NC(=O)C(c1ccccc1)c1ccccc1)C(=O)NCc1ccc(O)cc1`, the logD in data set [1] (read-out: logD) was -1.4.
For the compound `N=C(NCCC[C@@H](NC(=O)C(c1ccccc1)c1ccccc1)C(=O)NCc1ccc(O)cc1)NC(=O)CCCc1ccc2ccc3cccc4ccc1c2c34`, the logD in data set [1] (read-out: logD) was 7.6. Also, the Ki in data set [2] (read-out: Ki) stood at 270 nM.
On to `N=C(NCCC[C@@H](NC(=O)C(c1ccccc1)c1ccccc1)C(=O)NCc1ccc(O)cc1)NC(=O)CCCCCCC(=O)NCCC(=O)O`, for which, in data set [3], the Kb worked out at 450 nM.
Take `N=C(N)NCCCCCC(=O)NC(=N)NCCC[C@@H](NC(=O)C(c1ccccc1)c1ccccc1)C(=O)NCc1ccc(O)cc1`: in data set [1] (read-out: logD), the logD was -0.3. Also, in data set [3], the Kb is 18 nM. In addition, the Ki in data set [2] (read-out: Ki) worked out at 51 nM.
As for `N=C(NCCC[C@@H](NC(=O)C(c1ccccc1)c1ccccc1)C(=O)NCc1ccc(O)cc1)NC(=O)CCC(=O)NCCNCCN`, the logD in data set [1] (read-out: logD) is -1.8.
Take `COC(=O)CCNC(=O)CCCCCCC(=O)NC(=N)NCCC[C@@H](NC(=O)C(c1ccccc1)c1ccccc1)C(=O)NCc1ccc(O)cc1`: in data set [3], the Kb was found to be 170 nM.
For the compound `N=C(NCCC[C@@H](NC(=O)C(c1ccccc1)c1ccccc1)C(=O)NCc1ccc(O)cc1)NC(=O)CCCn1cc(CO)nn1`, the logD in data set [1] (read-out: logD) is 1.8. In addition, in data set [3], the Kb is 0.4 nM. The Ki in data set [2] (read-out: Ki) came to 3 nM.
In the case of `CCCCCCCCCCCCCCCC(=O)NC(=N)NCCC[C@@H](NC(=O)C(c1ccccc1)c1ccccc1)C(=O)NCc1ccc(O)cc1`, in data set [3], the Kb was found to be 170 nM.
As for `CCCCCCCCCCCCC#CC#CCCCCCCCCC(=O)NC(=N)NCCC[C@@H](NC(=O)C(c1ccccc1)c1ccccc1)C(=O)NCc1ccc(O)cc1`, the antagonist dissociation constant (Kb) in data set [3] was 140 nM. The Ki in data set [2] (read-out: Ki) came out at 1500 nM.
As for `N=C(NCCC[C@@H](NC(=O)C(c1ccccc1)c1ccccc1)C(=O)NCc1ccc(O)cc1)NC(=O)c1ccc2ccc3cccc4ccc1c2c34`, the logD in data set [1] (read-out: logD) came out at 7.2. Also, the Ki result in data set [2] (sk-n-mc) was “Not Active”.
In the case of `N=C(NCCC[C@@H](NC(=O)C(c1ccccc1)c1ccccc1)C(=O)NCc1ccc(O)cc1)NC(=O)CCC(=O)NCCN`, in data set [1] (read-out: logD), the logD was -1.3.
Same read-out and setting: for `N=C(N)NCCC[C@@H](NC(=O)C(c1ccccc1)c1ccccc1)C(=O)NCc1ccc(O)cc1` the value was 0.7.
`N=C(NCCC[C@@H](NC(=O)C(c1ccccc1)c1ccccc1)C(=O)NCc1ccc(O)cc1)NC(=O)CCC(=O)OC[C@H]1O[C@@H](O)[C@H](O)[C@@H](O)[C@H]1O`: the logD in data set [1] (read-out: logD) turned out to be 0.9. Moreover, the Kb in data set [3] was determined as 510 nM. In addition, the inhibition constant Ki in data set [2] (read-out: Ki) is 41 nM.
On to `COC(=O)CCNC(=O)CCCCCCC(=O)NC(N)=NCCC[C@@H](NC(=O)C(c1ccccc1)c1ccccc1)C(=O)NCc1ccc(O)cc1`, for which the logD in data set [1] (read-out: logD) came to 2.9. Also, the Ki in data set [2] (read-out: Ki) stood at 260 nM.

In general, logD refers to lipophilicity at a set pH, counting ionised and neutral species. As a reminder, the Ki is the dissociation constant of the complex between target and ligand, obtained from inhibition or displacement. Broadly, the Kb is the equilibrium dissociation constant of an antagonist, usually derived from a functional assay.
